Results gathered from unrelated publications.
Each line is one published result; the experiments were not run side by side.
Target: Mitogen-activated protein kinase 4 (MAPK4, Homo sapiens, UniProt P31152)

`O=C(NCC1CCOCC1)c1n[nH]cc1NC(=O)c1c(F)cccc1F` gave a remaining binding of 99% (binding; competition with immobilised ligand; 1 µM).
`O=C(c1ccc(Nc2ncc(Cl)c(-c3cc4ccccc4s3)n2)cc1)N1CCC(N2CCCC2)CC1` has a remaining binding of 20% (binding; competition with immobilised ligand; 1 µM).
For `COc1ccnn2ncc(-c3ccnc(N(C)C)n3)c12`, the remaining binding was 100% (binding; 1 µM).
With `O=C(c1ccc(Nc2nccc(-c3cc4ccccc4s3)n2)cc1)N1CCC(N2CCCC2)CC1` the remaining binding was 74% (binding; competition with immobilised ligand; 1 µM).
`CN(C)c1nccc(-c2cnc3ncccn23)n1` has a remaining binding of 98% (binding; 1 µM).
`O=C(NCCCN1CCOCC1)c1ccc(Nc2ncc(Cl)c(-c3ccc(Cl)s3)n2)cc1` gave a remaining binding of 1.4% (binding; competition with immobilised ligand; 1 µM).
`c1cncc(-c2cccc(Nc3nccc(NC4CCCCC4)n3)c2)c1` gave a remaining binding of 95% (binding; competition with immobilised ligand; 10 µM).
The remaining binding of `CC(=O)c1c(NS(C)(=O)=O)c2cc(-c3ccc(Cl)cc3)c(-c3ccc(Cl)cc3Cl)nc2n(C)c1=O` is reported as 100% (cell-free assay; competition with immobilised ligand; 1 µM).
For `CNC(=O)[C@@H]1CC[C@@H](n2c(-c3ccc4cnccc4c3)nc3ccc(C(=O)NCc4cccc(C(N)=O)c4)cc32)C1`, the remaining binding was 100% (binding; competition with immobilised ligand; 1 µM).
For `N[C@@H]1CCN(c2nccc(-c3cnn4ncccc34)n2)C1`, the remaining binding was 100% (binding; 1 µM).
`O=C(Nc1ccc(Oc2ccc(F)cc2)cc1)N1CCc2ncccc2[C@H]1c1ccc(F)cc1` has a remaining binding of 95% (cell-free assay; competition with immobilised ligand; 1 µM).
`c1cnn2ncc(-c3ccnc(N4CCC45COC5)n3)c2c1` gave a remaining binding of 83% (binding; 1 µM).
The remaining binding of `O=C1NC(c2ccccn2)Sc2ccccc21` (stereo not drawn) is reported as 86% (cell-free assay; competition with immobilised ligand; 1 µM).
`CN(C)c1ncc(F)c(-c2cnn3ncccc23)n1` has a remaining binding of 100% (binding; 1 µM).
The remaining binding of `Cn1nc(C(F)(F)F)cc1-c1cnc(N2CCc3cc(S(=O)(=O)Nc4c(F)cc(Cl)cc4F)cc(N4CCCC4=O)c32)nc1` is reported as 100% (cell-free assay; competition with immobilised ligand; 1 µM).
`C[C@H]1CCN(c2nccc(-c3cnn4ncccc34)n2)C1` gave a remaining binding of 93% (binding; 1 µM).
For `C[C@@H](c1ccc(-n2cnc3c(N)ncnc32)cc1)N1CCc2nn(C)c(Cc3ccccc3)c2C1=O`, the remaining binding was 87% (binding; competition with immobilised ligand; 0.1 µM).
With `CO[C@H]1CC[C@H](CNc2ccc(S(=O)(=O)NC(=O)c3ccc(N4CCN(CC5=C(c6ccc(Cl)cc6)CC(C)(C)CC5)CC4)cc3Oc3cnc4[nH]ccc4c3)cc2[N+](=O)[O-])CC1` the remaining binding was 100% (cell-free assay; competition with immobilised ligand; 1 µM).
With `C=CC(=O)N1CCC(C(=O)NCC(=O)N2CCN(c3nc(-c4cnc(N)nc4C(F)F)nc(N4CCOCC4)n3)CC2)CC1` the remaining binding was 97% (binding; competition with immobilised ligand; 1 µM).
`O=C(Nc1cnc(Oc2ccc(F)cc2)nc1)N1CCc2ncccc2[C@@H]1c1ccc(F)cc1` gave a remaining binding of 95% (cell-free assay; competition with immobilised ligand; 1 µM).
`COc1cnc(Nc2cccc(S(N)(=O)=O)c2)nc1N1CCN(c2ccccc2)CC1` gave a remaining binding of 96% (binding; competition with immobilised ligand; 1 µM).
